Laboratory results reported in ChEMBL document CHEMBL3871266, “Synthesis and cytotoxic activity of novel A-ring cleaved ursolic acid derivatives in human non-small cell lung cancer cells” (Eur J Med Chem, 2016).

Legend:
[1] = Cytotoxicity against human NCI-H460 spheroids expressing CTR5 gene assessed as reduction in cell viability measured after 96 hrs by CellTiter-Glo luminescence viability assay; type: functional, cell-based; details: NCI-H460, 96 h
Procedure, shortened: (§1)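 Spheroids grown in round-bottom ultralow-attachment wells, 495 (H460 CTR5) or 650 (H322) cells/well. Drug exposure 96h with DMSO vehicle. CellTiter-Glo added, shaken 20 min, left 10 min, then luminescence read. IC50 by nonlinear regression; three independent experiments.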

[2] = Cytotoxicity against human LKB1-positive NCI-H460 cells assessed as reduction in cell viability measured after 72 hrs by CellTiter-Blue cell viability assay; type: functional, cell-based
Procedure, shortened: (§2)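 Monolayer cultures in RPMI-1640 with 10% FBS at 37°C, seeded at 850 (H460 CTR5), 660 (H460 LKB1+/+) or 1780 (H322) cells/well so that the end point reaches 70–80% confluence. Treated 72h; vehicle 0.15% DMSO. CellTiter-Blue added until colour change (50–60, 80–90 or 100–120 min respectively), fluorescence read at 590 nm. IC50 by nonlinear regression; three independent experiments.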

[3] = Cytotoxicity against human NCI-H322 spheroids assessed as reduction in cell viability measured after 96 hrs by CellTiter-Glo luminescence viability assay; type: functional; details: NCI-H322, 96 h; procedure, shortened: as §1
[4] = Cytotoxicity against human NCI-H322 cells assessed as reduction in cell viability measured after 72 hrs by CellTiter-Blue cell viability assay; type: functional, cell-based; procedure, shortened: as §2
[5] = Cytotoxicity against human NCI-H460 cells expressing CTR5 gene assessed as reduction in cell viability measured after 72 hrs by CellTiter-Blue cell viability assay; type: functional, cell-based; procedure, shortened: as §2
[6] = tested on: NCI-H460; assay: Induction of autophagy in human NCI-H460 cells expressing CTR5 gene assessed as acidic vesicular organelle formation measured after 72 hrs by acridine orange dye based flow cytometry (reference value: 91.2%); type: functional
Procedure, shortened: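 H460 CTR5 cells plated in 6-well plates (0.095 × 10⁵ cells/well, RPMI-1640 with 10% FBS) and treated 24 h later with vehicle (0.15% DMSO), drug at 3 or 4 μM, or medium alone for 72 h. Bafilomycin A1 was added to the untreated well 30 min before staining as negative control. Cells were stained with acridine orange for 15 min at 37°C in the dark. Flow cytometry read the red/green (FL3/FL1) ratio; three independent experiments.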

[7] = Homo sapiens, NCI-H460, 72 h, read-out: IC50
[8] = Homo sapiens, NCI-H322, 72 h, read-out: IC50

SMILES | IC50 [1] | IC50 [2, 7] | IC50 [3] | IC50 [4, 8] | IC50 [5, 7] | IC50 ([2]; nci-h460) | IC50 ([4]; nci-h322) | IC50 ([5]; nci-h460) | Activity [6]
C=C(C)[C@@H]1CC[C@]2(C)[C@H](C[C@@H](F)C34OC(=O)[C@@]5(CC[C@@H](C)[C@H](C)[C@@H]35)CC[C@]42C)[C@@]1(C)CCC(=O)NC | 3 µM | 6.7 µM | 12.1 µM | 6.8 µM | 4.5 µM |  |  |  | 
C=C(C)[C@@H]1CC[C@]2(C)[C@H](C[C@@H](F)C34OC(=O)[C@@]5(CC[C@@H](C)[C@H](C)[C@@H]35)CC[C@]42C)[C@@]1(C)CCC(=O)NCCc1ccccc1 |  | > 50 µM |  | > 50 µM | > 50 µM |  |  |  | 
C=C(C)[C@@H]1CC[C@]2(C)[C@H](C[C@@H](F)C34OC(=O)[C@@]5(CC[C@@H](C)[C@H](C)[C@@H]35)CC[C@]42C)[C@@]1(C)CCC(=O)NCc1ccc(F)cc1 |  | > 50 µM |  | > 50 µM | > 50 µM |  |  |  | 
C[C@H]1[C@H](C)CC[C@@]23CC[C@]4(C)C(OC2=O)([C@H](F)C[C@@H]2[C@@]5(C)CCC(=O)OC(C)(C)[C@@H]5CC[C@]24C)[C@H]13 |  |  |  |  |  | Nd(Insoluble) | Nd(Insoluble) | Nd(Insoluble) | 
C=C(C)[C@@H]1CC[C@]2(C)[C@H](C[C@@H](F)C34OC(=O)[C@@]5(CC[C@@H](C)[C@H](C)[C@@H]35)CC[C@]42C)[C@@]1(C)CCC(=O)NCc1ccc(C)cc1 |  | > 50 µM |  | > 50 µM | > 50 µM |  |  |  | 
C=C(C)[C@@H]1CC[C@]2(C)[C@H](C[C@@H](F)C34OC(=O)[C@@]5(CC[C@@H](C)[C@H](C)[C@@H]35)CC[C@]42C)[C@@]1(C)CCC(=O)O |  | > 50 µM |  | > 50 µM | > 50 µM |  |  |  | 
C[C@H]1[C@H](C)CC[C@@]23CC[C@]4(C)C(OC2=O)([C@H](F)C[C@@H]2[C@@]5(C)CC[C@H](O)C(C)(C)[C@@H]5CC[C@]24C)[C@H]13 | 19.5 µM | 18.7 µM |  | 14.3 µM | 19.3 µM |  |  |  | 
C=C(C)[C@@H]1CC[C@]2(C)[C@H](C[C@@H](F)C34OC(=O)[C@@]5(CC[C@@H](C)[C@H](C)[C@@H]35)CC[C@]42C)[C@@]1(C)CCC(N)=O |  | 21.8 µM |  | 24.1 µM | 23 µM |  |  |  | 
C=C(C)[C@@H]1CC[C@]2(C)[C@H](C[C@@H](F)C34OC(=O)[C@@]5(CC[C@@H](C)[C@H](C)[C@@H]35)CC[C@]42C)[C@@]1(C)CCC#N |  | > 17 µM |  | > 17 µM | > 17 µM |  |  |  | 
CO/C1=C\C(C)=C\[C@@H](C)[C@@H](O)[C@@H](C)C/C(C)=C/C=C/[C@H](OC)[C@@H]([C@@H](C)[C@@H](O)[C@H](C)[C@@]2(O)C[C@@H](O)[C@H](C)[C@@H](C(C)C)O2)OC1=O [BAFILOMYCIN A1] |  |  |  |  |  |  |  |  | 100%
C[C@H]1[C@H](C)CC[C@@]23CC[C@]4(C)C(OC2=O)([C@H](F)C[C@@H]2[C@@]5(C)CCC(=O)C(C)(C)[C@@H]5CC[C@]24C)[C@H]13 |  | > 50 µM |  | > 50 µM | > 50 µM |  |  |  | 
C=C(C)[C@@H]1CC[C@]2(C)[C@H](C[C@@H](F)C34OC(=O)[C@@]5(CC[C@@H](C)[C@H](C)[C@@H]35)CC[C@]42C)[C@@]1(C)CCC(=O)Nc1ccccc1 |  | > 50 µM |  | > 50 µM | > 50 µM |  |  |  | 
C[C@H]1[C@H](C)CC[C@@]23CC[C@]4(C)C(OC2=O)([C@H](F)C[C@@H]2[C@@]5(C)CCC(=O)NC(C)(C)[C@@H]5CC[C@]24C)[C@H]13 |  | 13.5 µM |  | > 25 µM | > 25 µM |  |  |  | 
C=C(C)[C@@H]1CC[C@]2(C)[C@H](C[C@@H](F)C34OC(=O)[C@@]5(CC[C@@H](C)[C@H](C)[C@@H]35)CC[C@]42C)[C@@]1(C)CCC(=O)NCCc1cccc(Cl)c1 |  | > 50 µM |  | > 50 µM | > 50 µM |  |  |  | 
C=C(C)[C@@H]1CC[C@]2(C)[C@H](C[C@@H](F)C34OC(=O)[C@@]5(CC[C@@H](C)[C@H](C)[C@@H]35)CC[C@]42C)[C@@]1(C)CCC(=O)NCCc1ccccc1OC |  | > 50 µM |  | > 50 µM | > 50 µM |  |  |  | 
C[C@H]1[C@H](C)CC[C@]2(C(=O)O)CC[C@]3(C)C(=CC[C@@H]4[C@@]5(C)CC[C@H](O)C(C)(C)[C@@H]5CC[C@]43C)[C@H]12 [URSOLIC ACID] | 30.8 µM | 21.1 µM | 18.2 µM | 15.3 µM | 14.8 µM |  |  |  | 
C=C(C)[C@@H]1CC[C@]2(C)[C@H](C[C@@H](F)C34OC(=O)[C@@]5(CC[C@@H](C)[C@H](C)[C@@H]35)CC[C@]42C)[C@@]1(C)CCC(=O)NCC | 5.7 µM | 7.8 µM | 11.6 µM | 7.3 µM | 5.3 µM |  |  |  | 
